Source: ChEMBL document CHEMBL1275426, “Apoptosis induced by aminoglycosides in LLC-PK1 Cells: comparative study of neomycin, gentamicin, amikacin, and isepamicin using electroporation” (Antimicrob Agents Chemother, 2008)
Calls of active or inactive are those of the source. The calls are words filed in the database; no cut-off is given here.

Tests used:
[1] = test system: LLC-PK1; test: Induction of apoptosis in pig LLC-PK1 cells at 0.192 to 0.384 mM after 24 hrs electoporated in presence of compound; assay type: functional, cell-based; details: Sus scrofa
Method in brief: (§1)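 LLC-PK1 cells were electroporated with or without aminoglycoside at increasing concentrations, up to 0.384 mM, present during the pulse. Cells were then returned to aminoglycoside-free medium. Apoptotic nuclei were enumerated 24 h later. Values are mean ± SD, n = 3, by two-tailed ANOVA against controls.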

[2] = test system: LLC-PK1; test: Induction of apoptosis in pig LLC-PK1 cells at 0.064 mM after 24 hrs electoporated in presence of compound; assay type: functional, cell-based; details: Sus scrofa; method in brief: as §1
[3] = test system: LLC-PK1; test: Induction of apoptosis in pig LLC-PK1 cells at 6 mM after 1 day by DAPI staining; assay type: functional, cell-based; details: Sus scrofa
Method in brief: (§2)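 LLC-PK1 cells were incubated without drug or with 2 mM or 6 mM aminoglycoside for up to 3 days. Nuclei were stained with DAPI, and the percentage of apoptotic nuclei was counted by microscopy. Camptothecin at 14.3 μM served as positive control. Values are mean ± SD, n = 3, by two-tailed ANOVA against matched controls.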

[4] = test system: LLC-PK1; test: Induction of apoptosis in pig LLC-PK1 cells at 6 mM after 2 days by DAPI staining; assay type: functional, cell-based; details: Sus scrofa; method in brief: as §2
[5] = test system: LLC-PK1; test: Induction of apoptosis in pig LLC-PK1 cells at 6 mM after 3 days by DAPI staining; assay type: functional, cell-based; details: Sus scrofa; method in brief: as §2
[6] = test system: Homo sapiens; test: Drug uptake in human at 15 mg/kg; assay type: ADME, organism-based; set-up: dose 15 mg/kg; details: in vivo
[7] = test system: LLC-PK1; test: Induction of necrosis in pig LLC-PK1 cells assessed as lactate dehydrogenase release; assay type: functional, cell-based; details: Sus scrofa
[8] = test system: LLC-PK1; test: Induction of apoptosis in pig LLC-PK1 cells upto 9 mM after 2 days by DAPI staining; assay type: functional, cell-based; details: Sus scrofa
Method in brief: (§3)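 LLC-PK1 cells were incubated for 48 h over a concentration series: 0 to 3 mM, or 3 to 9 mM. Apoptotic nuclei were scored as a percentage by DAPI staining under the microscope. Values are mean ± SD, n = 3, by two-tailed ANOVA against drug-free cells.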

[9] = test system: LLC-PK1; test: Induction of apoptosis in pig LLC-PK1 cells at 2 mM by DAPI staining; assay type: functional, cell-based; details: Sus scrofa, TDE = time-dependent effect; method in brief: as §2
[10] = test system: LLC-PK1; test: Induction of apoptosis in pig LLC-PK1 cells assessed as caspase 3 activity at 2 mM after 2 days […]; assay type: functional, cell-based; details: Sus scrofa
Method in brief: (§4)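 Renal LLC-PK1 cells were incubated up to 3 days with 2 mM drug in continuous exposure. Caspase 3 activity was measured with the fluorogenic substrate N-acetyl-Asp-Glu-Val-Asp-7-amido-4-methylcoumarin and expressed as % of matched untreated controls. The positive control was camptothecin at 14.3 μM. Values are mean ± SD, n = 3, by two-tailed ANOVA against matched controls.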

[11] = test system: LLC-PK1; test: Induction of apoptosis in pig LLC-PK1 cells assessed as caspase 3 activity at 2 mM after 1 day […]; assay type: functional, cell-based; details: Sus scrofa; method in brief: as §4
[12] = test system: LLC-PK1; test: Induction of apoptosis in pig LLC-PK1 cells at 0.1mM after 24 hrs electoporated in presence of compound; assay type: functional, cell-based; details: Sus scrofa; method in brief: as §1
[13] = test system: LLC-PK1; test: Induction of apoptosis in pig LLC-PK1 cells measured at 0 to 3 mM after 2 days by DAPI staining; assay type: functional, cell-based; details: Sus scrofa; method in brief: as §3

## CN[C@@H]1[C@@H](O)[C@@H](O[C@@H]2[C@@H](O)[C@H](O[C@H]3O[C@H](CN)[C@@H](O)[C@H](O)[C@H]3O)[C@@H](N)C[C@H]2NC(=O)[C@@H](O)CN)OC[C@]1(C)O
[1]
  Activity: Active

## NC[C@@H]1O[C@H](O[C@H]2[C@@H](O)[C@H](O[C@@H]3[C@@H](O)[C@H](N)C[C@H](N)[C@H]3O[C@H]3O[C@H](CN)[C@@H](O)[C@H](O)[C@H]3N)O[C@@H]2CO)[C@H](N)[C@@H](O)[C@@H]1O
[2]
  Activity: Active

## NCC[C@H](O)C(=O)N[C@@H]1C[C@H](N)[C@@H](O[C@H]2O[C@H](CN)[C@@H](O)[C@H](O)[C@H]2O)[C@H](O)[C@H]1O[C@H]1O[C@H](CO)[C@@H](O)[C@H](N)[C@H]1O [AMIKACIN]
[3]
  Activity: inactive
[4]
  Activity: inactive
[5]
  Activity: Active
[6]
  Drug uptake: 25.6 µmol/kg
[7]
  Activity: inactive
[8]
  Activity: inactive

## GENTAMICIN [listing 1 of 2 here]
[6]
  Drug uptake: 8.56 µmol/kg

## GENTAMICIN [listing 2 of 2 here]
[9]
  Activity: tde
[10]
  Activity: Active
[11]
  Activity: Active
[12]
  Activity: Active
[13]
  Activity: Dose-dependent effect
